Screening data deposited in PubChem BioAssay by Broad Institute.
A selection: hits, their analogues and other compounds. The true share with any hit is near 3.8%.
SIRT5 inh: SIRT5 desuccinylase inhibitors, primary screen, biochemical, fluorescence imaging, single point, set 5; NAD-dependent protein deacylase sirtuin-5, mitochondrial (Homo sapiens), Q9NXA8; Purified SirT5, succinyl-peptide AMC, trypsin-coupled fluorescence; inhibition, % at 15 µM; actives 1.1% (n = 330,000); AID 652115, 2013; in the data active = inhibition above about 15%
Target sequence (Q9NXA8 whole entry, looked up): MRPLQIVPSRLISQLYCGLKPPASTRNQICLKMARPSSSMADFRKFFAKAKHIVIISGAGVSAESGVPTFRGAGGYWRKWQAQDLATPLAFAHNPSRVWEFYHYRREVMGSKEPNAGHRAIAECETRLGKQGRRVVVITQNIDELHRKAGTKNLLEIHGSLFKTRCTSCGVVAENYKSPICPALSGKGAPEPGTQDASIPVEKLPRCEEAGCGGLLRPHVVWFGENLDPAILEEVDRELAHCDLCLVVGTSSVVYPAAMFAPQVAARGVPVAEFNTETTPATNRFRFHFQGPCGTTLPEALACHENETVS
FGF22 binding: binders of human FGF22 protein, primary screen, FGF22 synaptogenesis inhibitor project, biophysical, thermal shift, single point | recombinant FGF22 thermal shift, SYPRO orange fluorescence; percent of sucrose octasulfate shift, DMSO zero | activity (Tm shift, normalised), % at 9.99 µM | Fibroblast growth factor 22 (Homo sapiens), Q9HCT0 | actives 1.5% (n = 340,000);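 active = mean Tm shift, scaled 0 neutral to 100 positive control, at about 1.3% or above, every replicate too, limit read from the data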
Target sequence (Q9HCT0 whole entry, looked up): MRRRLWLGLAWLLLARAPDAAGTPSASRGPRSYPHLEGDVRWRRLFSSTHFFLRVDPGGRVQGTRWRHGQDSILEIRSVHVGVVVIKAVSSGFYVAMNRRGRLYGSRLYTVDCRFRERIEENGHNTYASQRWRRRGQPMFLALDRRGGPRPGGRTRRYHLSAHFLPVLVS
ARNT-TACC3 inh: disruptors of ARNT/TACC3 protein interaction, primary screen, biochemical, AlphaScreen, single concentration; AlphaScreen His-ARNT PAS-B/GST-TACC3 binding, luminescence; TACC3 fragment carries E629A point mutation; Transforming acidic coiled-coil-containing protein 3 (Homo sapiens), Q9Y6A5; actives 0.66% (n = 390,000); inhibition, % at 9.99 µM;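 active = mean inhibition of replicates at least 50% and at least half of replicates each reaching 50%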;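 also: 0% = complete ARNT plus TACC3 wells and 100% = ARNT alone without TACC3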
XiGFP reactiv: activators of inactive X chromosome reactivation, primary screen, imaging, XiGFP fibroblasts, GFP high-content imaging, set 2; XiGFP mouse fibroblasts, % GFP-positive cells imaging, 3 d; cells co-treated with 5-aza-dC sensitizer; scaled so ellipticine positive control = 100%; activation, % at 7.58 µM; actives 0.055% (n = 360,000); AID 743238, 2013;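 active = mean normalized replicate activation at least 10% and every replicate at or above 10%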;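 also: 0% = median of on-plate neutral control wells and 100% = ellipticine 6 µM median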
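Assay system: SV40-immortalized XiGFP fibroblast cells, line 68-5-11; buffer or medium: DMEM plus 5-aza-dC sensitizer; compound: one concentration, pinned; timing: compounds 3 days, fix/stain 15 min at room temperature; benchmarks: positive control ellipticine, 6 µM final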
FN deposit inh: inhibitors of fibronectin matrix deposition, primary screen, AH1F cells, Alexa488-fibronectin fluorescence, plate reader; AH1F fibroblasts, overnight; inhibition, % at 12.6 µM; actives 0.086% (n = 350,000); AID 743247, 2014;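 active = mean inhibition across replicates of 30% or more, regardless of how many single replicates reach that level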;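 also: positive control wells lacked labelled fibronectin entirely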
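test system = AH1F fibroblasts assembling fluorescent fibronectin matrix | quantity = 10000 AH1F cells per well | buffer or medium = DMEM plus 2% serum, read in PBS | doses = single dose, pinned | incubation = 1 h cell attachment, overnight exposure to compound and label | detection = fluorescence at 485 nm excitation, 525 nm emission | read-out basis = inhibition from reduced deposited-fibronectin fluorescence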
DENV2 CPE: inhibitors of DENV2 cytopathic effect, primary screen, cell-based, plate reader, single concentration. DENV2-infected cells, cytopathic effect rescue. actives 1.7% (n = 350,000). AID 651640, 2012. CPE inhibition, % at 9.99 µM; in the data active = CPE inhibition above about 20%, passing the limit was not always enough; tested in BHK-21 cells;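 also: 0% = median of neutral control wells and 100% = median of positive control wells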
Numbers without * were called inactive; ? = inconclusive; nt = not tested or not shown.

SMILES	SIRT5 inh	FGF22 binding	ARNT-TACC3 inh	XiGFP reactiv	FN deposit inh	DENV2 CPE
CO[C@@H]1CN(C)C(=O)c2ccc(NS(=O)(=O)c3ccc(C)cc3)cc2OC[C@@H](C)N(C(=O)NC(C)C)C[C@H]1C	nt	nt	nt	0.0	-11.7	nt
Cc1cccnc1NC(=O)c1ccc(S(=O)(=O)N2CCCCC2)cc1	2.2	0.1	nt	0.2	5.8	-11.1
O=C(N[C@H]1CC[C@H](CCn2cc(C3(O)CCCC3)nn2)O[C@H]1CO)C1CCOCC1	nt	-0.1	-3.0	-0.4	2.4	31.7*
COc1ccccc1N1CCN(C(=O)C(F)F)CC1	nt	nt	-2.3	nt	nt	nt
CCC(CO)NC(=O)c1ccccc1C(F)(F)F (configuration not stated)	22.8*	0.2	-8.0	0.0	0.6	-6.6
Cc1cc(SC(C)C(=O)NCC(=O)Nc2ccc(F)c(F)c2F)nc2ccccc12 (configuration not stated)	-0.7	-0.2	-3.5	0.0	-1.9	2.0
COC(=O)C[C@H]1C[C@@H]2c3cc(NC(=O)NC4CCCC4)ccc3O[C@@H]2[C@H](CO)O1	-29.0	0.0	1.0	0.4	0.8	-5.4
O=C(N/N=C/c1ccccn1)c1cccc(S(=O)(=O)Nc2ccccc2Cl)c1	3.2	0.8	65.1*	0.3	2.0	-6.4
COc1ccc(CNCC(O)(c2ccccc2)c2ccccc2)cc1OC	1.7	43.3*	-5.1	0.0	3.6	-6.9
CCCNC(=O)Nc1ccc2c(c1)C(=O)N(C)C[C@H](OC)[C@H](C)CN(C(=O)CC)[C@H](C)CO2	nt	nt	-5.7	0.2	-4.1	nt
Cc1cccc(N(C)c2cc(C)nc3nc(C)nn23)c1	-0.9	-0.1	nt	0.3	-1.0	28.7*
Cc1ccc(NC(=O)C2CC2c2ccccc2)c([N+](=O)[O-])c1 (configuration not stated)	0.8	0.2	45.6*	0.1	-16.3	3.3
CN(C)C(=O)c1cccc(-c2ccc([C@@H]3[C@@H](CO)N(C(=O)C4CCC4)[C@H]3C#N)cc2)c1	-6.1	0.1	1.7	0.0	0.6	-11.6
Cc1cccc(OCc2n[nH]c(=S)n2-c2ccccc2)c1	5.1	0.2	nt	0.1	nt	6.6
O=C(O)C[C@H]1C[C@@H]2c3cc(NC(=O)C4CCOCC4)ccc3O[C@@H]2[C@@H](CO)O1	nt	-0.2	-4.4	0.0	-6.3	0.7
C[C@@H]1CN([C@@H](C)CO)C(=O)c2cccc(NC(=O)c3ccncc3)c2O[C@H]1CN(C)S(=O)(=O)c1ccccc1	nt	0.0	nt	-0.2	0.7	-10.0
COc1ccc(CC(=O)N2CCC(c3ccccc3)C2)cc1 (configuration not stated)	-2.7	44.1*	1.1	0.0	12.3	nt
CCC(=O)N1C[C@H](C)[C@H](OC)CN(C)C(=O)c2ccc(NC(=O)Nc3ccccc3)cc2OC[C@@H]1C	2.3	-0.5	-0.8	0.3	-1.5	2.4
CCCCC(=O)NC(c1ccc(N(CC)CC)cc1)c1ccc2cccnc2c1O (configuration not stated)	-0.3	-0.2	36.8	0.0	-3.0	-3.4
C[C@@H]1CN([C@@H](C)CO)C(=O)c2cccc(NS(=O)(=O)c3ccc(F)cc3)c2O[C@@H]1CN(C)S(=O)(=O)c1ccccc1	6.9	0.0	3.6	0.5	nt	0.0
CCN(C[C@H]1[C@@H](c2ccccc2)[C@H](CO)N1CC1CC1)C(=O)c1ccccn1	-0.5	-0.1	-5.4	0.1	-8.3	24.8*
C/C=C/c1cnc2c(c1)C(=O)N([C@@H](C)CO)C[C@H](C)[C@@H](CN(C)C(=O)Cc1ccccn1)O2	-5.6	0.0	-1.8	-1.2	nt	-1.1
C[C@@H]1CN([C@H](C)CO)C(=O)c2cc(C#Cc3ccc(F)cc3)cnc2O[C@H]1CN(C)C	5.7	-0.1	5.1	0.5	nt	-6.6
COc1ccc2c3c(n(C)c2c1)[C@H](CO)N(C(=O)c1cnccn1)CC31CN(C)C1	-7.2	-0.1	nt	0.3	nt	9.2
CC(=O)/C=C1/C(=O)Nc2ccccc21	-3.6	43.7*	-20.1	0.2	-7.6	-3.7
SMILES	SIRT5 inh	FGF22 binding	ARNT-TACC3 inh	XiGFP reactiv	FN deposit inh	DENV2 CPE
CS(=O)(=O)N(CC(=O)NCCSc1ccccn1)c1ccc(F)cc1	1.0	43.1*	1.6	0.0	6.1	-0.3
Cc1ccc(-c2ccc([C@@H]3[C@@H](CO)N4CCCCN(S(=O)(=O)c5cccc(C)c5)C[C@H]34)cc2)cc1	23.0*	0.0	24.3	nt	nt	-0.2
O=C(Nc1cc(F)ccc1F)N1CCCCN2[C@H](C1)[C@H](c1ccc(-c3cncnc3)cc1)[C@@H]2CO	-7.4	-0.2	-12.8	0.1	nt	11.2
CCCC(=O)N1CC2(CN(Cc3cccnc3)C2)c2c([nH]c3cc(OC)ccc23)[C@H]1CO	-2.1	-0.1	nt	-0.1	nt	-8.5
C[C@H](CO)N1C[C@H](C)[C@H](CN(C)C(=O)Nc2cccc3ccccc23)OCCCC[C@H](C)Oc2ccc(NS(=O)(=O)c3cn(C)cn3)cc2C1=O	nt	0.0	29.1	-0.9	nt	103.0*
C[C@H]1CN([C@@H](C)CO)C(=O)c2cc(NS(=O)(=O)c3ccc(F)cc3)ccc2O[C@@H]1CN(C)S(C)(=O)=O	nt	nt	nt	0.1	nt	nt
C[C@H](CO)N1C[C@H](C)[C@@H](CN(C)C(=O)Nc2ccc(C(F)(F)F)cc2)Oc2cc(-c3ccncc3)ccc2S1(=O)=O	0.4	0.0	-0.6	-1.3	7.6	-7.8
Cc1ccc(C)n1-c1ccc(C(=O)NCc2ccncc2)cc1	-6.6	44.0*	-3.9	0.1	6.8	3.0
C[C@H]1CN([C@@H](C)CO)C(=O)Cc2cc(NC(=O)CCCCCC(=O)Nc3ccccc3N)ccc2O[C@H]1CN(C)Cc1ccc(C(F)(F)F)cc1	4.0	-0.7	8.6	1.0	-11.9	80.4*
Cc1ccc(C(=O)Sc2cccccc2=O)cc1	6.3	-0.4	56.9*	8.7	9.7	?
COc1ccccc1N=Nc1ccc(O)c2ncccc12	2.7	-0.6	66.5*	0.5	10.6	-1.6
Nc1c(C=C2C=CC(=O)C=C2)c(=O)nc2sc(CC(=O)N3CCCCC3)nn12	39.8*	-0.5	0.5	0.1	-2.1	3.6
COc1ccc(C(C)NC(=O)c2ccccc2Cl)cc1OC (configuration not stated)	-1.4	0.0	0.9	0.0	-0.7	64.3*
Cc1ccccc1S(=O)(=O)N1CC[C@@H]2[C@H](CO)Nc3ccc(-c4ccc(C#N)cc4)cc3[C@@H]21	3.6	-0.4	-12.7	0.1	-16.9	24.5*
CCC(=O)N1CC(=O)N2[C@H](CO)[C@H](c3ccc(C#CC4CCCC4)cc3)[C@H]2C1	-1.5	nt	nt	0.0	-10.5	-2.9
